Converted amounts (≈) assume the structure as drawn.
These compounds were tested on Escherichia coli (assay: Anti-bacterial activity was tested against Gram-negative EC-1 bacterium).
Type: functional
Summary of the method: (§1)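 Standard microtitration MIC determination (µg/mL) against four representative Gram-negative and Gram-positive bacterial strains.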

Row | SMILES | MIC [µg/mL]
1 | CC1CN(c2cc3c(cc2F)c(=O)c(C(=O)O)cn3C(C)(C)C)CCN1 (centres undefined) | 0.1 (≈ 0.277 µM)
2 | CN(C)CC1CCN(c2cc3c(cc2F)c(=O)c(C(=O)O)cn3C2CC2)C1 (centres undefined) | 0.2 (≈ 0.536 µM)
3 | CC(C)n1cc(C(=O)O)c(=O)c2cc(F)c(N3CCC(N)C3)cc21 (centres undefined) | 0.8 (≈ 2.4 µM)
4 | O=C(O)c1cn(-c2ccc(F)cc2F)c2cc(N3CCNCC3)c(F)cc2c1=O | 0.1 (≈ 0.248 µM)
5 | CCNCC1CCN(c2cc3c(cc2F)c(=O)c(C(=O)O)cn3-c2ccc(F)cc2F)C1 (centres undefined) | 0.4 (≈ 0.898 µM)

The remaining compounds from weak to strong by MIC, led by results:

Row | MIC [µg/mL] | SMILES
6 | 0.8 (≈ 2.14 µM) | CCN1CCN(c2cc3c(cc2F)c(=O)c(C(=O)O)cn3C2CCC2)CC1
7 | 0.2 (≈ 0.533 µM) | CCN1CCN(c2cc3c(cc2F)c(=O)c(C(=O)O)cn3C(C)(C)C)CC1
8 | 0.1 (≈ 0.258 µM) | CCCCN1CCN(c2cc3c(cc2F)c(=O)c(C(=O)O)cn3C2CC2)CC1
9 | 0.05 (≈ 0.145 µM) | CC1CN(c2cc3c(cc2F)c(=O)c(C(=O)O)cn3C2CC2)CCN1 (centres undefined)

What follows are compounds tested on Mycolicibacterium fortuitum (assay: Anti-bacterial activity tested against Mycobacterium fortuitum (ATCG 6841)).
Type: functional

Row | SMILES | MIC [µg/mL]
10 | CC1CN(c2cc3c(cc2F)c(=O)c(C(=O)O)cn3C(C)(C)C)CCN1 (centres undefined) | 0.03 (≈ 0.083 µM)
11 | CN(C)CC1CCN(c2cc3c(cc2F)c(=O)c(C(=O)O)cn3C2CC2)C1 (centres undefined) | 0.13 (≈ 0.348 µM)
12 | CC(C)n1cc(C(=O)O)c(=O)c2cc(F)c(N3CCC(N)C3)cc21 (centres undefined) | 1 (≈ 3 µM)
13 | O=C(O)c1cn(-c2ccc(F)cc2F)c2cc(N3CCNCC3)c(F)cc2c1=O | 0.25 (≈ 0.62 µM)
14 | CCNCC1CCN(c2cc3c(cc2F)c(=O)c(C(=O)O)cn3-c2ccc(F)cc2F)C1 (centres undefined) | 0.5 (≈ 1.12 µM)

Other lines, results leading:

Row | MIC [µg/mL] | SMILES
15 | 0.5 (≈ 1.34 µM) | CCN1CCN(c2cc3c(cc2F)c(=O)c(C(=O)O)cn3C2CCC2)CC1
16 | 0.13 (≈ 0.346 µM) | CCN1CCN(c2cc3c(cc2F)c(=O)c(C(=O)O)cn3C(C)(C)C)CC1
17 | 1 (≈ 2.58 µM) | CCCCN1CCN(c2cc3c(cc2F)c(=O)c(C(=O)O)cn3C2CC2)CC1
18 | 0.06 (≈ 0.174 µM) | CC1CN(c2cc3c(cc2F)c(=O)c(C(=O)O)cn3C2CC2)CCN1 (centres undefined)

The compounds below were run on Mycolicibacterium smegmatis (assay: Anti-bacterial activity tested against Mycobacterium smegmatis (ATCG 19420)).
Type: functional

Row | SMILES | MIC [µg/mL]
19 | CC1CN(c2cc3c(cc2F)c(=O)c(C(=O)O)cn3C(C)(C)C)CCN1 (centres undefined) | 0.06 (≈ 0.166 µM)
20 | CN(C)CC1CCN(c2cc3c(cc2F)c(=O)c(C(=O)O)cn3C2CC2)C1 (centres undefined) | 0.5 (≈ 1.34 µM)
21 | CC(C)n1cc(C(=O)O)c(=O)c2cc(F)c(N3CCC(N)C3)cc21 (centres undefined) | 2 (≈ 6 µM)
22 | O=C(O)c1cn(-c2ccc(F)cc2F)c2cc(N3CCNCC3)c(F)cc2c1=O | 0.5 (≈ 1.24 µM)
23 | CCNCC1CCN(c2cc3c(cc2F)c(=O)c(C(=O)O)cn3-c2ccc(F)cc2F)C1 (centres undefined) | 0.5 (≈ 1.12 µM)

Continued, values first:

Row | MIC [µg/mL] | SMILES
24 | 2 (≈ 5.36 µM) | CCN1CCN(c2cc3c(cc2F)c(=O)c(C(=O)O)cn3C2CCC2)CC1
25 | 0.13 (≈ 0.346 µM) | CCN1CCN(c2cc3c(cc2F)c(=O)c(C(=O)O)cn3C(C)(C)C)CC1
26 | 0.5 (≈ 1.29 µM) | CCCCN1CCN(c2cc3c(cc2F)c(=O)c(C(=O)O)cn3C2CC2)CC1
27 | 0.25 (≈ 0.724 µM) | CC1CN(c2cc3c(cc2F)c(=O)c(C(=O)O)cn3C2CC2)CCN1 (centres undefined)

The compounds below were run on Pseudomonas aeruginosa (assay: Anti-bacterial activity tested against Gram-negative PA-7 bacterium).
Type: functional
Summary of the method: as §1

Row | SMILES | MIC [µg/mL]
28 | CC1CN(c2cc3c(cc2F)c(=O)c(C(=O)O)cn3C(C)(C)C)CCN1 (centres undefined) | 0.8 (≈ 2.21 µM)
29 | CN(C)CC1CCN(c2cc3c(cc2F)c(=O)c(C(=O)O)cn3C2CC2)C1 (centres undefined) | 0.8 (≈ 2.14 µM)
30 | CC(C)n1cc(C(=O)O)c(=O)c2cc(F)c(N3CCC(N)C3)cc21 (centres undefined) | 1.6 (≈ 4.8 µM)
31 | O=C(O)c1cn(-c2ccc(F)cc2F)c2cc(N3CCNCC3)c(F)cc2c1=O | 0.2 (≈ 0.496 µM)
32 | CCNCC1CCN(c2cc3c(cc2F)c(=O)c(C(=O)O)cn3-c2ccc(F)cc2F)C1 (centres undefined) | 1.6 (≈ 3.59 µM)

The remaining lines, values ahead:

Row | MIC [µg/mL] | SMILES
33 | > 3.1 | CCN1CCN(c2cc3c(cc2F)c(=O)c(C(=O)O)cn3C2CCC2)CC1
34 | 1.6 (≈ 4.26 µM) | CCN1CCN(c2cc3c(cc2F)c(=O)c(C(=O)O)cn3C(C)(C)C)CC1
35 | 1.6 (≈ 4.13 µM) | CCCCN1CCN(c2cc3c(cc2F)c(=O)c(C(=O)O)cn3C2CC2)CC1
36 | 0.2 (≈ 0.579 µM) | CC1CN(c2cc3c(cc2F)c(=O)c(C(=O)O)cn3C2CC2)CCN1 (centres undefined)

The compounds below were run on Staphylococcus aureus (assay: Anti-bacterial activity was tested against Gram-positive SA-13 bacterium).
Type: functional
Summary of the method: as §1

Row | SMILES | MIC [µg/mL]
37 | CC1CN(c2cc3c(cc2F)c(=O)c(C(=O)O)cn3C(C)(C)C)CCN1 (centres undefined) | 0.4 (≈ 1.11 µM)
38 | CN(C)CC1CCN(c2cc3c(cc2F)c(=O)c(C(=O)O)cn3C2CC2)C1 (centres undefined) | 0.2 (≈ 0.536 µM)
39 | CC(C)n1cc(C(=O)O)c(=O)c2cc(F)c(N3CCC(N)C3)cc21 (centres undefined) | 3.1 (≈ 9.3 µM)
40 | O=C(O)c1cn(-c2ccc(F)cc2F)c2cc(N3CCNCC3)c(F)cc2c1=O | 0.4 (≈ 0.992 µM)
41 | CCNCC1CCN(c2cc3c(cc2F)c(=O)c(C(=O)O)cn3-c2ccc(F)cc2F)C1 (centres undefined) | 0.2 (≈ 0.449 µM)

The remaining lines, values ahead:

Row | MIC [µg/mL] | SMILES
42 | 3.1 (≈ 8.3 µM) | CCN1CCN(c2cc3c(cc2F)c(=O)c(C(=O)O)cn3C2CCC2)CC1
43 | 0.2 (≈ 0.533 µM) | CCN1CCN(c2cc3c(cc2F)c(=O)c(C(=O)O)cn3C(C)(C)C)CC1
44 | 0.4 (≈ 1.03 µM) | CCCCN1CCN(c2cc3c(cc2F)c(=O)c(C(=O)O)cn3C2CC2)CC1
45 | 0.8 (≈ 2.32 µM) | CC1CN(c2cc3c(cc2F)c(=O)c(C(=O)O)cn3C2CC2)CCN1 (centres undefined)

The compounds below were run on Streptococcus pyogenes (assay: Anti-bacterial activity tested against Gram-positive SP1-1 bacterium).
Type: functional
Summary of the method: as §1

Row | SMILES | MIC [µg/mL]
46 | CC1CN(c2cc3c(cc2F)c(=O)c(C(=O)O)cn3C(C)(C)C)CCN1 (centres undefined) | > 3.1
47 | CN(C)CC1CCN(c2cc3c(cc2F)c(=O)c(C(=O)O)cn3C2CC2)C1 (centres undefined) | 0.2 (≈ 0.536 µM)
48 | CC(C)n1cc(C(=O)O)c(=O)c2cc(F)c(N3CCC(N)C3)cc21 (centres undefined) | > 3.1
49 | O=C(O)c1cn(-c2ccc(F)cc2F)c2cc(N3CCNCC3)c(F)cc2c1=O | 0.4 (≈ 0.992 µM)
50 | CCNCC1CCN(c2cc3c(cc2F)c(=O)c(C(=O)O)cn3-c2ccc(F)cc2F)C1 (centres undefined) | 0.1 (≈ 0.224 µM)

More lines, now with the values ahead:

Row | MIC [µg/mL] | SMILES
51 | > 3.1 | CCN1CCN(c2cc3c(cc2F)c(=O)c(C(=O)O)cn3C2CCC2)CC1
52 | > 3.1 | CCN1CCN(c2cc3c(cc2F)c(=O)c(C(=O)O)cn3C(C)(C)C)CC1
53 | > 3.1 | CCCCN1CCN(c2cc3c(cc2F)c(=O)c(C(=O)O)cn3C2CC2)CC1
54 | 0.8 (≈ 2.32 µM) | CC1CN(c2cc3c(cc2F)c(=O)c(C(=O)O)cn3C2CC2)CCN1 (centres undefined)
